In ChEMBL document CHEMBL3526068, “In vitro investigation of human UDP-glucuronosyltransferase isoforms responsible for tacrolimus glucuronidation: predominant contribution of UGT1A4” (Drug Metab Dispos, 2011):
One block for each molecule: values may come before it.

Key:
[1] = tested on: C=CC[C@@H]1/C=C(\C)C[C@H](C)C[C@H](OC)[C@H]2O[C@@](O)(C(=O)C(=O)N3CCCC[C@H]3C(=O)O[C@H](/C(C)=C/[C@@H]3CC[C@@H](O)[C@H](OC)C3)[C@H](C)[C@@H](O)CC1=O)[C@H](C)C[C@@H]2OC; assay: Activity of UGT1A4*2 mutant (unknown origin) overexpressed in HEK293 cells assessed as enzyme-mediated glucuronidation after 1 hr by Eadie-Hofstee plot analysis; type: ADME, cell-based, Homo sapiens
How it was run: (§1)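 Tacrolimus at 25–750 μM was incubated 1 h and glucuronide was measured by LC-MS/MS. A kinetic model was fitted, and Vmax was adjusted for UGT1A4 protein content. Data are mean ± SD of triplicates from three independent experiments.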

[2] = tested on: C=CC[C@@H]1/C=C(\C)C[C@H](C)C[C@H](OC)[C@H]2O[C@@](O)(C(=O)C(=O)N3CCCC[C@H]3C(=O)O[C@H](/C(C)=C/[C@@H]3CC[C@@H](O)[C@H](OC)C3)[C@H](C)[C@@H](O)CC1=O)[C@H](C)C[C@@H]2OC; assay: Activity of UGT1A4*3 mutant (unknown origin) overexpressed in HEK293 cells assessed as enzyme-mediated glucuronidation after 1 hr by Eadie-Hofstee plot analysis; type: ADME, cell-based, Homo sapiens; how it was run: as §1
[3] = Drug metabolism in human intestine assessed as glucuronidation at 25 to 750 uM after 1 hr by Eadie-Hofstee plot analysis; type: ADME, tissue-based
How it was run: (§2)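 Pooled human intestine microsomes were incubated 1 h with tacrolimus at 25–750 μM. Glucuronide formation was measured by LC-MS/MS, and kinetic parameters came from a selected enzyme kinetic model fit. Data are mean ± SD of triplicate determinations from three independent experiments.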

[4] = tested on: UGT1A4*4; assay: Activity of UGT1A4*4 mutant (unknown origin) overexpressed in HEK293 cells assessed as enzyme-mediated glucuronidation after 1 hr by Eadie-Hofstee plot analysis; type: ADME, cell-based; conditions: human, HEK293 cells overexpressing UGT1A4*4; how it was run: as §1
[5] = biological target: T1, UDP-glucuronosyltransferase 1A4 (Homo sapiens, UniProt P22310); assay: Activity at human recombinant UGT1A4 assessed as enzyme-mediated tacrolimus glucuronide formation at 200 uM after 16 hrs by LC-MS analysis; type: ADME
T1 sequence (P22310 whole entry): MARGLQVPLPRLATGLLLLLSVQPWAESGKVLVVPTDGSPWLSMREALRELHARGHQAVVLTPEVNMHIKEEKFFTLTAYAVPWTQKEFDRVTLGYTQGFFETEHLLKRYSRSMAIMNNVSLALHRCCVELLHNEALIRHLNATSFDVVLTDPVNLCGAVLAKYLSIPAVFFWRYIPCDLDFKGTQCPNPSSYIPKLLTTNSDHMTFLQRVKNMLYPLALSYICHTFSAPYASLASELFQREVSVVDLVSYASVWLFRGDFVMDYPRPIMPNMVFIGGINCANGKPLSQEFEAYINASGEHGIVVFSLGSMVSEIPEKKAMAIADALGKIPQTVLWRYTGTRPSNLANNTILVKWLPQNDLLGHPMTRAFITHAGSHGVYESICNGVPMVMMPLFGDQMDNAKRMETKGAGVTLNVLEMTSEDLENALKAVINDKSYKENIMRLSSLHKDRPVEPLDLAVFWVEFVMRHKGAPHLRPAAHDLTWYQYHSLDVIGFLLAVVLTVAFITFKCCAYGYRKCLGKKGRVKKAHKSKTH
How it was run: (§3)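 Microsomes from human liver, kidney and intestine, or from HEK293 cells overexpressing individual UGT1A or UGT2B enzymes, were prepared by differential centrifugation. They were incubated 16 h at 37°C with 200 μM tacrolimus. Tacrolimus glucuronide was detected by LC-MS/MS (C8 column, ammonium acetate/acetic acid–methanol gradient, positive electrospray), with CsA d4 as a marker.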

[6] = tested on: Liver microsome; assay: Drug metabolism in human liver microsomes assessed as glucuronidation at 200 uM after 16 hrs by LC-MS analysis; type: ADME; how it was run: as §3
[7] = Activity of UGT1A4*4 mutant (unknown origin) overexpressed in HEK293 cells assessed as enzyme-mediated glucuronidation at 25 to 750 uM after 1 hr by Eadie-Hofstee plot analysis; type: ADME, cell-based; conditions: human, hek293, 1 h; how it was run: as §1
[8] = biological target: T2, UDP-glucuronosyltransferase 2B7 (Homo sapiens, UniProt P16662); assay: Drug metabolism in human kidney microsomes assessed as UGT2B7-mediated tacrolimus glucuronide formation at 200 uM after 16 hrs by LC-MS analysis; type: ADME; how it was run: as §3
T2 sequence (P16662 whole entry): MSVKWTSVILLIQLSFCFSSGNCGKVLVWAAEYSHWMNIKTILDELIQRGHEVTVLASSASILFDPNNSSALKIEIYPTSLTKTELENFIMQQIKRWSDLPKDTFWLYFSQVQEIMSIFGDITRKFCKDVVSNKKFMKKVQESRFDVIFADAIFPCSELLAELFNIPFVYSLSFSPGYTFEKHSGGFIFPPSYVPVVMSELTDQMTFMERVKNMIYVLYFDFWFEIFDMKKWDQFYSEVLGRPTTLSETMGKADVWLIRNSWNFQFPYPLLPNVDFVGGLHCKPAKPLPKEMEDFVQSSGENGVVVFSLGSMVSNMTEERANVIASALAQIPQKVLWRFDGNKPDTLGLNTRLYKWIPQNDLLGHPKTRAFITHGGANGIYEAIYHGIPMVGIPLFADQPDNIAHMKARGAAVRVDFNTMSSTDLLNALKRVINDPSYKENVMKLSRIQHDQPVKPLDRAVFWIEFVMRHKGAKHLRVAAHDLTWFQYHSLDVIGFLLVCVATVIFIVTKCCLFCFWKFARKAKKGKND

[9] = biological target: UDP-glucuronosyltransferase 1A4 (Homo sapiens, UniProt P22310, L48V); assay: Activity of UGT1A4*3 mutant (unknown origin) overexpressed in HEK293 cells assessed as enzyme-mediated glucuronidation at 25 to 750 uM after 1 hr by Eadie-Hofstee plot analysis; type: ADME, cell-based; conditions: hek293, 1 h; how it was run: as §1
Sequence of UDP-glucuronosyltransferase 1A4 (Homo sapiens, UniProt P22310, L48V) (P22310 29-534 L48V limits assumed): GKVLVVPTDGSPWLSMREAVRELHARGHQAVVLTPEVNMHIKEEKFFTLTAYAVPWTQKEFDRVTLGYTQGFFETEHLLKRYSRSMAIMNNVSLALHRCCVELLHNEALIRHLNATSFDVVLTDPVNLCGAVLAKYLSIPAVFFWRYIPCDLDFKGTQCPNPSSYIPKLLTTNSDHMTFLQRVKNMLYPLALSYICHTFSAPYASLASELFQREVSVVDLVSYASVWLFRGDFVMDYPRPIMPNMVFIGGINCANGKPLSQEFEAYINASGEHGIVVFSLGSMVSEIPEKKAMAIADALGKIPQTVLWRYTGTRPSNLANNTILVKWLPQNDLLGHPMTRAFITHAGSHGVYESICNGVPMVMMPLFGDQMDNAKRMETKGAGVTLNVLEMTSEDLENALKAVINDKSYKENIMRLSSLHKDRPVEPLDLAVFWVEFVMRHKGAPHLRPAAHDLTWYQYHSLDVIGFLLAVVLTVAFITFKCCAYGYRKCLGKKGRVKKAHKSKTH

[10] = biological target: UDP-glucuronosyltransferase 1A4 (Homo sapiens, UniProt P22310, P24T); assay: Activity of UGT1A4*2 mutant (unknown origin) overexpressed in HEK293 cells assessed as enzyme-mediated glucuronidation at 25 to 750 uM after 1 hr by Eadie-Hofstee plot analysis; type: ADME, cell-based; conditions: hek293, 1 h; how it was run: as §1
Sequence of UDP-glucuronosyltransferase 1A4 (Homo sapiens, UniProt P22310, P24T) (P22310 whole entry P24T): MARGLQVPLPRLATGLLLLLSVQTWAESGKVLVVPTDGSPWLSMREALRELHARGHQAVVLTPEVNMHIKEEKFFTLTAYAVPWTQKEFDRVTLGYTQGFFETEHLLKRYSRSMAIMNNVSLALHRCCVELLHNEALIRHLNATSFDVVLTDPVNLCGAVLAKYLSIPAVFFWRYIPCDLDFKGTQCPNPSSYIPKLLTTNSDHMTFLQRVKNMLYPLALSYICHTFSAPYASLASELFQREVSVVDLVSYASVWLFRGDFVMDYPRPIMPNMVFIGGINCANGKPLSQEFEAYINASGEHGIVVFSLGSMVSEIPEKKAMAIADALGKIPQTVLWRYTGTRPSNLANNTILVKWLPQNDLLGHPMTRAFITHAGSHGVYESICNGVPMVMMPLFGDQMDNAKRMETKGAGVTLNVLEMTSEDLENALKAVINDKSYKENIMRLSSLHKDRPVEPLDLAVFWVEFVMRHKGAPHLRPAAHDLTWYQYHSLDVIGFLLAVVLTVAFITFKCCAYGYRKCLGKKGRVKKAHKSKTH

[11] = tested on: UGT1A4*1; assay: Activity of UGT1A4*1 mutant (unknown origin) overexpressed in HEK293 cells assessed as enzyme-mediated glucuronidation after 1 hr by Eadie-Hofstee plot analysis; type: ADME, cell-based; conditions: human, HEK293 cells overexpressing UGT1A4*1; how it was run: as §1
[12] = Drug metabolism in human intestine microsomes assessed as glucuronidation at 200 uM after 16 hrs by LC-MS analysis; type: ADME; how it was run: as §3
[13] = Drug metabolism in human intestine assessed as glucuronidation after 1 hr by Eadie-Hofstee plot analysis; type: ADME, tissue-based; how it was run: as §2
[14] = Activity of UGT1A4*1 mutant (unknown origin) overexpressed in HEK293 cells assessed as enzyme-mediated glucuronidation at 25 to 750 uM after 1 hr by Eadie-Hofstee plot analysis; type: ADME, cell-based; conditions: human, hek293, 1 h; how it was run: as §1

Molecule: UDP-glucuronosyltransferase 1A4 (Homo sapiens; P24T)
- Km [1]: 114 µM

Molecule: UDP-glucuronosyltransferase 1A4 (Homo sapiens; L48V)
- Km [2]: 126 µM

- Vmax [3]: 0.04 area/min/mg
- Km at 1 h [4]: 101 µM
- Drug metabolism [5]: metabolite_detected
- Drug metabolism [6]: metabolite_detected
- Vmax [7]: 3.14 area/min/mg
- Drug metabolism [8]: metabolite_not_detected
- Vmax [9]: 2.23 area/min/mg
- Vmax [10]: 1.65 area/min/mg
- Km at 1 h [11]: 91 µM
- Drug metabolism [12]: metabolite_detected
- Km at 1 h [13]: 51.8 µM
- Vmax [14]: 1.65 area/min/mg
Molecule: C=CC[C@@H]1/C=C(\C)C[C@H](C)C[C@H](OC)[C@H]2O[C@@](O)(C(=O)C(=O)N3CCCC[C@H]3C(=O)O[C@H](/C(C)=C/[C@@H]3CC[C@@H](O)[C@H](OC)C3)[C@H](C)[C@@H](O)CC1=O)[C@H](C)C[C@@H]2OC [TACROLIMUS ANHYDROUS]
